Article PMC9939322 (Acta Pharmaceutica Sinica. B, 2022)
Ends that are not written are not given here.

Tested on: mice with DSS-induced acute colitis
Assay: Treatment of DSS-induced acute colitis in mice
Format: in vivo, C57BL/6 J mice
Details: oral, daily, 7 days; Ac2-26 95.2 μg/kg; ATTN 35 mg/kg
Procedure, shortened: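 Acute colitis induced in C57BL/6 J mice by 3% (w/v) DSS in drinking water for 7 days. Colitis mice were randomized into 4 groups and dosed daily by oral gavage with one of: saline, free peptide, peptide-free carrier nanoparticles (35 mg/kg), or peptide-loaded nanoparticles (35 mg/kg). Peptide dose was 95.2 μg/kg in every peptide-containing formulation.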

Ac2-26: pro-resolving peptide Ac2-26, synthesized by ChinaPeptides Co., Ltd. (Ac-AMVSEFLKQAWFIENEEQEYVQTVK; UniProt P04083 2-26, looked up, fragment)
depletion of goblet cells (PAS staining): no beneficial effects
